Measured values reported in ChEMBL document CHEMBL1142060, “Dysoxylins A-D, tetranortriterpenoids with potent anti-RSV activity from Dysoxylum gaudichaudianum” (J Nat Prod, 2007).
Converted amounts (≈) assume the structure as drawn.

Key:
[1] = test system: Respiratory syncytial virus; experiment: Antiviral activity against RSV A2 in MA104 cells by plaque reduction assay; type: functional, organism-based; settings: human respiratory syncytial virus
Procedure, shortened: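 MA-104 monolayers infected with 200 PFU/well RSV A2, adsorbed 2.5 h at 37 °C in serum-free MEM. Inoculum removed and agarose overlay added; each compound dilution plated in duplicate. Plaques counted after 4 days and expressed as percent of control. EC50 (µg/mL) derived by regression of mean percent of control at each concentration.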

[2] = test system: Respiratory syncytial virus; experiment: Antiviral activity against RSV A2 in MA104 cells by CPE assay; type: functional, organism-based; settings: human respiratory syncytial virus
Procedure, shortened: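 RSV strain A2 grown in MA-104 cells; cells passaged in MEM with 9% fetal bovine serum and 0.1% NaHCO3. Cytopathic-effect inhibition read-out. Activity expressed as 50% effective concentration (EC50) in µg/mL.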

Row | Compound | EC50 [1] [µg/mL] | IC50 [1] [µg/mL] | EC50 [2] [µg/mL] | IC50 [2] [µg/mL]
1 | C/C=C(/C)C(=O)O[C@@H]1[C@@H]2OC[C@]3(C)[C@H](O)C[C@H](OC(C)=O)[C@@](C)([C@@H]23)[C@H]2C[C@H](OC(C)=O)[C@]3(C)C(=CC[C@H]3C3COC(=O)C3)[C@]12C (stereo partly drawn) [DYSOXYLIN A] | 150 (≈ 239 µM) | 112 (≈ 178 µM) | 2 (≈ 3.18 µM) | 150 (≈ 239 µM)
2 | CC(=O)O[C@H]1C[C@H]2[C@](C)(C3=CC[C@@H](C4COC(=O)C4)[C@@]31C)[C@H](OC(=O)c1ccccc1)[C@@H]1OC[C@]3(C)[C@H](O)C[C@H](OC(C)=O)[C@@]2(C)[C@@H]13 (stereo partly drawn) [DYSOXYLIN B] | 30 (≈ 46.1 µM) | 7 (≈ 10.8 µM) | 4 (≈ 6.15 µM) | 16 (≈ 24.6 µM)
3 | CCC(C)C(=O)O[C@@H]1[C@@H]2OC[C@]3(C)[C@H](O)C[C@H](OC(C)=O)[C@@](C)([C@@H]23)[C@H]2C[C@H](OC(C)=O)[C@]3(C)C(=CC[C@H]3C3COC(=O)C3)[C@]12C (stereo partly drawn) [DYSOXYLIN C] | 146 (≈ 231 µM) | 52 (≈ 82.4 µM) |  | 
4 | CC(=O)O[C@H]1C[C@H]2[C@](C)(C3=CC[C@@H](C4COC(=O)C4)[C@@]31C)[C@H](OC(=O)/C=C(\C)C(C)C)[C@@H]1OC[C@]3(C)[C@H](O)C[C@H](OC(C)=O)[C@@]2(C)[C@@H]13 (stereo partly drawn) [DYSOXYLIN D] | 40 (≈ 60.9 µM) | 42 (≈ 63.9 µM) | 1 (≈ 1.52 µM) | > 200
5 | NC(=O)c1ncn([C@@H]2O[C@H](CO)[C@@H](O)[C@H]2O)n1 [RIBAVIRIN] | 20 (≈ 81.9 µM) | 460 (≈ 1880 µM) | 3.6 (≈ 14.7 µM) | 180 (≈ 737 µM)
